Series [1] concerns the target Serine/threonine-protein kinase B-raf (Homo sapiens, UniProt P15056, V600E). The series is described as follows: Inhibition of BRAF V600E mutant (unknown origin).
Series [2] deals with Serine/threonine-protein kinase B-raf (Homo sapiens, UniProt P15056). As to the kind of experiment: Inhibition of BRAF (unknown origin)-mediated ERK phosphorylation by cell-based assay.
The target in series [3] is Cytochrome P450 3A4 (Homo sapiens, UniProt P08684). As to the kind of experiment: Inhibition of CYP3A4 (unknown origin). The series is classed as ADME.
Series [4] is described as follows: Solubility of the compound at pH 7. The series is classed as physicochemical. Particulars: buffer.
Series [5] in a line: Clearance in rat at 10 mg/kg, po as single dose. Particulars: in vivo. Details: dose 10 mg/kg, route oral. The series is classed as ADME, organism-based. A digest of the protocol: (§1)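 Rats received a single oral dose of 10 mg/kg. Clearance, volume of distribution, half-life and oral bioavailability were derived from the plasma PK profile.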
In series [6] the test system is Rattus norvegicus. The series is described as follows: Volume of distribution in rat at 10 mg/kg, po as single dose. The series is classed as ADME, organism-based. Details: dose 10 mg/kg, route oral. The conditions noted are these: in vivo. A digest of the protocol:
as §1

Series [7] in a line: Half life in rat at 10 mg/kg, po as single dose. The series is classed as ADME, organism-based. Details: dose 10 mg/kg, route oral. Particulars: in vivo. The gist of the method: as §1
Series [8] can be described thus: Oral bioavailability in rat at 10 mg/kg as single dose. The conditions noted are these: in vivo. The series is classed as ADME, organism-based. The gist of the method: as §1
The target in series [9] is Macrophage colony-stimulating factor 1 receptor (Homo sapiens, UniProt P07333). The series is described as follows: Inhibition of CSF1R kinase (unknown origin).
Series [10] concerns the target Vascular endothelial growth factor receptor (Homo sapiens, UniProt P17948+P35916+P35968). As to the kind of experiment: Inhibition of VEGFR (unknown origin). The series is classed as protein assay.
The target of series [11] is Mast/stem cell growth factor receptor Kit (Homo sapiens, UniProt P10721). As to the kind of experiment: Inhibition of c-Kit (unknown origin).
In series [12] the target is Platelet-derived growth factor receptor (Homo sapiens, UniProt P09619+P16234). The series is described as follows: Inhibition of PDGFR (unknown origin). The series is classed as protein-complex assay.
The target in series [13] is Proto-oncogene tyrosine-protein kinase Src (Homo sapiens) (UniProt P12931). As to the kind of experiment: Inhibition of SRC (unknown origin).
Series [14] deals with Tyrosine-protein kinase Lck (Homo sapiens, UniProt P06239). As to the kind of experiment: Inhibition of LCK (unknown origin).
Series [15] concerns HT-29. As to the kind of experiment: Antitumor activity against human HT-29 cells harboring B-RAF V600E mutant xenografted in nude mouse assessed as tumor growth inhibition at 10 mg/kg/day for […] relative to control. The series is classed as functional. The gist of the method:
(§2)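 Nude mice received subcutaneous HT29 (BRAF V600E) colorectal cells at 3×10^6 cells/mouse, and tumors were established over 10 days. Mice were then randomized into 4 groups and dosed orally once daily with vehicle (5 mM citrate) or compound at 10, 30 or 100 mg/kg for 17 days. Tumor growth is given as ΔT/ΔC, and body weight was monitored.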
Background: Xenograft models place foreign cells or tissue in a host animal.

Series [16] concerns HT-29. The series is described as follows: Antitumor activity against human HT-29 cells harboring B-RAF V600E mutant xenografted in nude mouse assessed as tumor growth inhibition at 30 mg/kg/day […] relative to control. The series is classed as functional. A digest of the protocol: as §2
In series [17] the test system is HT-29. As to the kind of experiment: Antitumor activity against human HT-29 cells harboring B-RAF V600E mutant xenografted in nude mouse assessed as tumor growth inhibition at 100 mg/kg/day […] relative to control. The series is classed as functional. The gist of the method: as §2
Series [18] concerns Mus musculus. As to the kind of experiment: Toxicity in human HT-29 cells harboring B-RAF V600E mutant xenografted nude mouse assessed as body weight loss at 10 mg/kg/day for […] relative to control. The conditions noted are these: in vivo. The series is classed as organism-based. The gist of the method:
as §2

For series [19], the system named is Mus musculus. As to the kind of experiment: Toxicity in human HT-29 cells harboring B-RAF V600E mutant xenografted nude mouse assessed as body weight loss at 30 mg/kg/day […] relative to control. The series is classed as organism-based. The conditions noted are these: in vivo. The gist of the method:
as §2

For series [20], the system named is Mus musculus. The series is described as follows: Toxicity in human HT-29 cells harboring B-RAF V600E mutant xenografted nude mouse assessed as body weight loss at 100 mg/kg/day […] relative to control. The series is classed as organism-based. The conditions noted are these: in vivo. A digest of the protocol: as §2
The test system of series [21] is HT-29. The series is described as follows: Inhibition of ERK phosphorylation in human HT-29 cells harboring B-RAF V600E mutant xenografted in nude mouse at 30 to 100 mg/kg/day for 16 days measured 4 to 24 hrs post final dose by Western blot analysis relative to control. The series is classed as functional, organism-based. Particulars: TDE = time-dependent effect. The gist of the method: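 HT29 (BRAF V600E) subcutaneous xenografts in nude mice were dosed orally once daily in 5 mM citrate vehicle at 30 or 100 mg/kg. Tumors were harvested 4 and 24 h after the final dose. Lysates were analysed by Western blot for pERK and total ERK.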

Series [22] is described as follows: Stability in mouse plasma assessed as compound remaining at 1 uM at 37 degC after 45 mins. The series is classed as ADME, cell-free. The conditions noted are these: read-out: Stability.
Series [23] addresses Voltage-gated inwardly rectifying potassium channel KCNH2 (Homo sapiens, UniProt Q12809). The series is described as follows: Inhibition of human ERG.

Experimental findings from ChEMBL document CHEMBL3351360, “Design and Synthesis of Orally Bioavailable Benzimidazole Reverse Amides as Pan RAF Kinase Inhibitors” (ACS Med Chem Lett, 2014) are described below.

Converted amounts (≈) assume the structure as drawn. The source made the active and inactive calls. The calls are words filed in the database; no cut-off is given here.

Sequence of Cytochrome P450 3A4 (P08684 whole entry): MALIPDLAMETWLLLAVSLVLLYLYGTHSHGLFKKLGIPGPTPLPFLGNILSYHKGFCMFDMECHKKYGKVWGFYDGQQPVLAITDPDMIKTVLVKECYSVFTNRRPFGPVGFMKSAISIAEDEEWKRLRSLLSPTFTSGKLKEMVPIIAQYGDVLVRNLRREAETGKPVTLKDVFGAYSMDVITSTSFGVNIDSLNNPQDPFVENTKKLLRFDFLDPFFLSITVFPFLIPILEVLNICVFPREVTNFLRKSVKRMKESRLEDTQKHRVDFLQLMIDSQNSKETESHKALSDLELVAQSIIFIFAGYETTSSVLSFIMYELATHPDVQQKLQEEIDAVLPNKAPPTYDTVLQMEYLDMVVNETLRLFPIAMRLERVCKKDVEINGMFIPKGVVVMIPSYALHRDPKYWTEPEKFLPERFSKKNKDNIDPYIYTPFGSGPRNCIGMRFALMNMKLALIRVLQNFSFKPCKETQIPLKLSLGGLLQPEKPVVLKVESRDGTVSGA
Sequence of Serine/threonine-protein kinase B-raf (Homo sapiens, UniProt P15056, V600E) (P15056 2-766 V600E limits assumed): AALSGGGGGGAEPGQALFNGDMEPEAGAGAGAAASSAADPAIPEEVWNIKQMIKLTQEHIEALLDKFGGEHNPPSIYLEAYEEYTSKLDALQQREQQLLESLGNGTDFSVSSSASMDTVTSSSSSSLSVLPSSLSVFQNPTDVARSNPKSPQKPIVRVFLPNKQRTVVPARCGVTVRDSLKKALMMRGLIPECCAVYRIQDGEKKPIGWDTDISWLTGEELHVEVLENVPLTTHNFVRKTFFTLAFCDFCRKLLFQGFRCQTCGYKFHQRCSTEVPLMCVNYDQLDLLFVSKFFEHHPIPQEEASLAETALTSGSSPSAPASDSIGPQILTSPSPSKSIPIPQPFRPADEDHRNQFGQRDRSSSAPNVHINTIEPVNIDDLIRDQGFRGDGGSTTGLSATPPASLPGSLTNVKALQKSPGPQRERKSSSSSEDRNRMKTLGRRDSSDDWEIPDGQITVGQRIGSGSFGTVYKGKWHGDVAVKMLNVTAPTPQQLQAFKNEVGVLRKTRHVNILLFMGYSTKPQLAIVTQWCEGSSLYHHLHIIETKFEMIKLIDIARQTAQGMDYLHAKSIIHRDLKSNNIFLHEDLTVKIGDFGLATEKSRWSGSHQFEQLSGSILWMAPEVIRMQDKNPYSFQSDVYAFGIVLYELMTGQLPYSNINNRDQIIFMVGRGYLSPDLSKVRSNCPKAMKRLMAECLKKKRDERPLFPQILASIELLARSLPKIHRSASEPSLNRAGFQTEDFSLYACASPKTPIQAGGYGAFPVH
Sequence of Serine/threonine-protein kinase B-raf (Homo sapiens, UniProt P15056) (P15056 whole entry): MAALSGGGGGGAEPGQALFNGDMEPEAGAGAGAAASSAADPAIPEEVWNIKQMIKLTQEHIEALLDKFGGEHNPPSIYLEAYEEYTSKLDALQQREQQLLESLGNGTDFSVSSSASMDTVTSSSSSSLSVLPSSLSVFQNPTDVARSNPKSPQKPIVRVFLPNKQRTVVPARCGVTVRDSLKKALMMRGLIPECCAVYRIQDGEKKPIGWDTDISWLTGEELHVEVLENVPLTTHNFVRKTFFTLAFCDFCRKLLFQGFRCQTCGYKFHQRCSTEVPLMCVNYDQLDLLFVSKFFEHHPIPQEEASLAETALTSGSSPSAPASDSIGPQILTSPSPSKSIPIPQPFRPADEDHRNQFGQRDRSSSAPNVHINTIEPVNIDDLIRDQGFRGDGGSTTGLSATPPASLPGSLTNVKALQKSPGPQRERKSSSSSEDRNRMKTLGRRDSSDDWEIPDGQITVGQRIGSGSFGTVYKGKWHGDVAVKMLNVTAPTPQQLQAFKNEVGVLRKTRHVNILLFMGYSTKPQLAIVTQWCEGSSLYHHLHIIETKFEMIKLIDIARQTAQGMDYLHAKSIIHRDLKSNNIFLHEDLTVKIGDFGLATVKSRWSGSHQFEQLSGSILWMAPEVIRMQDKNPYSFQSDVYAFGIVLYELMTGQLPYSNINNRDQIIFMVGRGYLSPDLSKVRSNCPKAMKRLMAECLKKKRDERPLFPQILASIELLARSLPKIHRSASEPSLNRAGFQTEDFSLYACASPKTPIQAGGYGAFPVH
Sequence of Macrophage colony-stimulating factor 1 receptor (P07333 whole entry): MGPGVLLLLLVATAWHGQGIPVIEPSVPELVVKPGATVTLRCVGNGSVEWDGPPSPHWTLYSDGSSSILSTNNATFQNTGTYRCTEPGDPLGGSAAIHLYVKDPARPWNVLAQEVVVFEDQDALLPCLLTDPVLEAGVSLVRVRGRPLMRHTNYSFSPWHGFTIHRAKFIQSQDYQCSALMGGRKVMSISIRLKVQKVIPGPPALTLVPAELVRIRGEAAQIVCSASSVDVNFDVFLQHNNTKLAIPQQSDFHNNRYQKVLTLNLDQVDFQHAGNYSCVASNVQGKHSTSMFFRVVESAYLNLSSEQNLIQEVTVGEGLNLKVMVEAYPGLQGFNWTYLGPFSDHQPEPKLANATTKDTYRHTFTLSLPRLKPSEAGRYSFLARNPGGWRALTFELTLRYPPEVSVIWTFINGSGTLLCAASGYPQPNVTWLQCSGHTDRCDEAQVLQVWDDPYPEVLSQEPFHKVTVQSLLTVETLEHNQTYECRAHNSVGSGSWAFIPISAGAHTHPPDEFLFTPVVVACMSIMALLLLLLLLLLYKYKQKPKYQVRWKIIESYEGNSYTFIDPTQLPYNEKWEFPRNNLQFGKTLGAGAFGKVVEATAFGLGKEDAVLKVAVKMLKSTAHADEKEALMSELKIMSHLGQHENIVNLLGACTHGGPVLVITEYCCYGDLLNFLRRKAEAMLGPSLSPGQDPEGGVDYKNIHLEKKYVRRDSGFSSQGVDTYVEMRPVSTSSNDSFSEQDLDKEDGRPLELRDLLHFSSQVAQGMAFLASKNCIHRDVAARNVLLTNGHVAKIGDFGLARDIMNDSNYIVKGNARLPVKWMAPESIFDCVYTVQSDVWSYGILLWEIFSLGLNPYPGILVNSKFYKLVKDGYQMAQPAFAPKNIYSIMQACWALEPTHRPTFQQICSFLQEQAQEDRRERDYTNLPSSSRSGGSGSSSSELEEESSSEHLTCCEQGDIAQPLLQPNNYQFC
Sequence of Tyrosine-protein kinase Lck (P06239 whole entry): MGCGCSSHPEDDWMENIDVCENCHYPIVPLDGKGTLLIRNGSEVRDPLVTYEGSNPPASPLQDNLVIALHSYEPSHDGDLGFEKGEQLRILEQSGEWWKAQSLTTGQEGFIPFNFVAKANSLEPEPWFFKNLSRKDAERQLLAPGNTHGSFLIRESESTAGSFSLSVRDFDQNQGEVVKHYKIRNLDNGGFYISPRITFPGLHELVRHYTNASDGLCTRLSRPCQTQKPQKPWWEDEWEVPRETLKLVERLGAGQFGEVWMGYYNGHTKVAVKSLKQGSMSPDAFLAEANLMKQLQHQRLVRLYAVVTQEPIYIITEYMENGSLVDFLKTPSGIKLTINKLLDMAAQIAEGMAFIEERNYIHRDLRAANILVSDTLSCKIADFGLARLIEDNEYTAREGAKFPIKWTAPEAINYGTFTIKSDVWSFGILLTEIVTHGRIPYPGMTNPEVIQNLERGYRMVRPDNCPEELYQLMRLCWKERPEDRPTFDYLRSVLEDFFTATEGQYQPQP
Sequence of Voltage-gated inwardly rectifying potassium channel KCNH2 (Q12809 whole entry): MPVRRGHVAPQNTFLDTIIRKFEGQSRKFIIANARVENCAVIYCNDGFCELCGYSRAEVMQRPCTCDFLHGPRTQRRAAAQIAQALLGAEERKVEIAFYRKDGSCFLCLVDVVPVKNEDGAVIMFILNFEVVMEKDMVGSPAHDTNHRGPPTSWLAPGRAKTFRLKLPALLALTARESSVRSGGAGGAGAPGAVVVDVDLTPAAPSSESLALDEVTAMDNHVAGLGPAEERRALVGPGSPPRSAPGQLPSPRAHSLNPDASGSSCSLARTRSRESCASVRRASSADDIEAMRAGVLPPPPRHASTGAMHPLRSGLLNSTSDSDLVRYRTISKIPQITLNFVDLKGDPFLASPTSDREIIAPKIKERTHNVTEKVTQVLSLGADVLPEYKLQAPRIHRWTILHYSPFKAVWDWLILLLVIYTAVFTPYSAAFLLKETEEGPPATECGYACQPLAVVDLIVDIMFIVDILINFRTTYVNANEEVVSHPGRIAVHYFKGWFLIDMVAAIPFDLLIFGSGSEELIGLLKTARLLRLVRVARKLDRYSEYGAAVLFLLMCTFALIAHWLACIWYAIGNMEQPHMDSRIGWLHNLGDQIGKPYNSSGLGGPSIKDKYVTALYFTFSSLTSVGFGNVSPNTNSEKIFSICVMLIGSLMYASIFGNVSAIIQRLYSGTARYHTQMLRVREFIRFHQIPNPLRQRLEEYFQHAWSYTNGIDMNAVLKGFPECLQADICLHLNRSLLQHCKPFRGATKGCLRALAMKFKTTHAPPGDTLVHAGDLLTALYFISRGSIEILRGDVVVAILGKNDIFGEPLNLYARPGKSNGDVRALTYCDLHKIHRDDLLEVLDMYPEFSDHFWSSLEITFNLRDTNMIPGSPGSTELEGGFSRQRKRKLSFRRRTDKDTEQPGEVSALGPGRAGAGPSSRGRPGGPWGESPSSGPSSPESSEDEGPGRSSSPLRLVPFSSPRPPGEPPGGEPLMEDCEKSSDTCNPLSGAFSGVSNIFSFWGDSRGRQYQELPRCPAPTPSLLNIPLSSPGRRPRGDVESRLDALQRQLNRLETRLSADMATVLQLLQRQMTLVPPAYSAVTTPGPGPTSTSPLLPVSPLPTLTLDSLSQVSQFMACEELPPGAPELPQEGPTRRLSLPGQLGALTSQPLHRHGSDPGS

The term IC50 denotes the concentration that inhibits the measured activity by half. A lower IC50 goes with greater potency. Usually EC50 stands for the midpoint of the concentration-response curve. High values mean weaker potency, low ones greater potency. In the case of `Cn1c(Nc2cccc(C(C)(C)C)c2)nc2cc(Oc3ccnc(NC(=O)C4CCNCC4)c3)ccc21`, in series [1], the IC50 is 7 nM. Moreover, the EC50 in [2] turned out to be 100 nM.
The corresponding values for `CC(=O)Nc1cc(Oc2ccc3c(c2)nc(Nc2ccc(C(C)(C)C)cc2)n3C)ccn1` are 9 nM and 50 nM.
The corresponding values for `CC(=O)Nc1cc(Oc2ccc3c(c2)nc(Nc2ccc(C(C)C)cc2)n3C)ccn1` are 4 nM and 90 nM.
The corresponding values for `CN1CCC(C(=O)Nc2cc(Oc3ccc4c(c3)nc(Nc3cccc(C(C)(C)C)c3)n4C)ccn2)CC1` are 10 nM and 100 nM.
Compound `CC(=O)Nc1cc(Oc2ccc3c(c2)nc(Nc2cccc(OC(F)(F)F)c2)n3C)ccn1` returned an IC50 in series [1] of 0.4 nM. Moreover, the EC50 in series [2] turned out to be 100 nM.
In series [1], `CC(=O)Nc1cc(Oc2ccc3c(c2)nc(Nc2cccc(C(F)(F)F)c2)n3C)ccn1` had an IC50 of 3 nM. This compound also came in with an EC50 in series [2] of 400 nM.
In series [1], `CC(=O)Nc1cc(Oc2ccc3c(c2)nc(Nc2cccc(C(C)C)c2)n3C)ccn1` returned an IC50 of under 0.4 nM. The compound further returned an EC50 in [2] of 50 nM.
With `CC(=O)Nc1cc(Oc2ccc3c(c2)nc(Nc2cc(C(F)(F)F)ccc2F)n3C)ccn1`, the IC50 in [1] is 1 nM. The compound further displayed a 50% effective concentration (EC50) in series [2] of 90 nM.
Taken in the same sequence, the figures for `CCc1cccc(Nc2nc3cc(Oc4ccnc(NC(C)=O)c4)ccc3n2C)c1` were under 0.4 nM and 100 nM.
The compound `CC(C)N1CCN(CC(=O)Nc2cc(Oc3ccc4c(c3)nc(Nc3cc(C(F)(F)F)ccc3F)n4C)ccn2)CC1` had an IC50 in series [1] of 6 nM. The midpoint of the response in series [2], the EC50, lay at 100 nM. The INH in series [3] is 14 µM.
Turning to `CC(=O)Nc1cc(Oc2ccc3c(c2)nc(Nc2cccc(C(C)(C)C)c2)n3C)ccn1`, the IC50 in series [1] was determined as 3 nM. Also, in [2], the EC50 was 40 nM.
By solubility is commonly meant the dissolved amount per volume that the medium holds. A lower solubility goes with a poorly soluble substance. What is called CL/F is clearance divided by bioavailability, as obtained after extravascular dosing. By half-life is commonly meant how long it takes for the measured level to halve. A word on the bioavailability: it is dose-corrected exposure relative to a reference, in per cent. Low values mean poor availability, high ones good availability. In the case of `CC(C)N1CCC(C(=O)Nc2cc(Oc3ccc4c(c3)nc(Nc3cccc(C(C)(C)C)c3)n4C)ccn2)CC1`, 20 nM corresponded to half-maximal inhibition in series [1] (IC50). This compound also had an EC50 in series [2] of 100 nM. For the same compound, the solubility in series [4] worked out at 581 µg/mL (≈ 1070 µM). This compound came in with an INH in [3] of 3 µM. For the same compound, the CL/F in series [5] was 90 mL/min/kg. This compound also showed a Vd in [6] of 17.784 L/kg. The compound also displayed a half-life in series [7] of 4.18 h. Further, the bioavailability in series [8] is 15%.
What is called T/C is the ratio of treated to control. In the case of `CCN1CCN(CC(=O)Nc2cc(Oc3ccc4c(c3)nc(Nc3cc(C(F)(F)F)ccc3F)n4C)ccn2)CC1`, the IC50 in [1] is 6 nM; in [9] it was under 10 nM; in [10] it was under 10 nM; in [11], under 10 nM; in series [12] it was under 10 nM; in series [14], 240 nM. Further, in series [2], the midpoint of the response, the EC50, lay at 100 nM. Besides, the INH in series [3] was over 25 µM; in [23], 2.3 µM. This compound yielded a CL/F in series [5] of 32 mL/min/kg. The Vd in series [6] was found to be 12.737 L/kg. Besides, in series [7], the half-life worked out at 5.67 h. Further, in series [8], the bioavailability was 40%. The inhibition result in series [13] is “inactive”. Also, the T/C in series [15] worked out at 52%; in [16], 72%; in series [17] it was 75%. The Activity entry in [18] is reported as “Non-toxic”; in series [19], “Non-toxic”; in series [20], 13%. Moreover, in series [21], the inhibition entry is “tde”. The remaining at 0.75 h, 1 µM in [22] came out at 1%.
`CC(C)N1CCC(C(=O)Nc2cc(Oc3ccc4c(c3)nc(Nc3cc(C(F)(F)F)ccc3F)n4C)ccn2)CC1` gave an IC50 in [1] of 2 nM. The compound also had an EC50 in series [2] of 100 nM. Also, in series [5], the CL/F came out at 49 mL/min/kg. The bioavailability in series [8] turned out to be 54%.
With `CC(=O)Nc1cc(Oc2ccc3c(c2)nc(Nc2ccc(C(F)(F)F)cc2)n3C)ccn1`, the IC50 in series [1] was 4 nM. The compound also came in with an EC50 in series [2] of 50 nM. Moreover, the remaining at 0.75 h, 1 µM in [22] worked out at 100%.
With `CC(=O)Nc1cc(Oc2ccc3c(c2)nc(Nc2ccc(OC(F)(F)F)cc2)n3C)ccn1`, the 50% inhibitory concentration (IC50) in series [1] was determined as 1 nM. In addition, the EC50 in series [2] was determined as 100 nM.
On to `CCc1ccc(Nc2nc3cc(Oc4ccnc(NC(C)=O)c4)ccc3n2C)cc1`, for which the IC50 in series [1] was found to be 1 nM. The response in [2] was half-maximal at 80 nM (EC50).
